Structures are written as SMILES. pIC50: −log10 of the molar value.

These results are taken from ChEMBL document CHEMBL1140497, “The molecular pruning of a phosphoramidate peptidomimetic inhibitor of prostate-specific membrane antigen” (Bioorg Med Chem, 2007).

Chain of Glutamate carboxypeptidase 2 (Q04609 whole entry): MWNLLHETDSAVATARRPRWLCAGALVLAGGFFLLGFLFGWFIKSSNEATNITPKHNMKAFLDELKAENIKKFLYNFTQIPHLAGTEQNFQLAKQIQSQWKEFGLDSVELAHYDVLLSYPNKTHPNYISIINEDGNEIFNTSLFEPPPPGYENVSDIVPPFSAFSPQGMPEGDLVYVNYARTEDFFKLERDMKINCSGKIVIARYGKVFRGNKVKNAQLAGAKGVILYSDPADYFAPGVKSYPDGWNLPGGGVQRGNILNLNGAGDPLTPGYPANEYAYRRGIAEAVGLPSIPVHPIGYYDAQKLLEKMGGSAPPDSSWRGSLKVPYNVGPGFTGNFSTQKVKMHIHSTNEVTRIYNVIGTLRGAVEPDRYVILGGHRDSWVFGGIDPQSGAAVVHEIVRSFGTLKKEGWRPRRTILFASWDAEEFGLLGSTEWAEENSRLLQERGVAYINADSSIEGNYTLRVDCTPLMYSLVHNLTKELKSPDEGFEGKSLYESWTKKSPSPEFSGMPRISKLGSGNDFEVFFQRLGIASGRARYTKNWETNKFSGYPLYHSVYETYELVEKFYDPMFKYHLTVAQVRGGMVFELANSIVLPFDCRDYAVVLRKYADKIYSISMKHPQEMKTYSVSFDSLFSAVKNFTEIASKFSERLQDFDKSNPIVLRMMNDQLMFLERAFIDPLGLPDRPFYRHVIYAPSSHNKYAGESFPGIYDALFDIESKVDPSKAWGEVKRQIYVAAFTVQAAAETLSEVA

One series concerns the target Glutamate carboxypeptidase 2 (Homo sapiens, UniProt Q04609). The series can be described thus: Inhibition of PSMA.
Conditions: not given
Put shortly:
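Purified PSMA in 50 mM Tris pH 7.4, diluted to give 15–20% substrate conversion without inhibitor. Substrate PAB-Glu-γ-Glu at 10 μM final. Five serial inhibitor dilutions spanning 10–90% inhibition. 15 min at 37 °C with shaking. Stopped with methanolic TFA, buffered with K2HPO4, centrifuged. Supernatant quantified by HPLC; IC50 calculated.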
Take `O=C(O)CC[C@H](NP(=O)(O)O)C(=O)O` [listing 1 of 2 here]: the pIC50 was 8.64.

On to `CN(C(=O)c1ccccc1)[C@@H](COP(=O)(O)N[C@@H](CCC(=O)O)C(=O)O)C(=O)O`, for which the pIC50 was 7.26.

The compound `CN(CCOP(=O)(O)N[C@@H](CCC(=O)O)C(=O)O)C(=O)c1ccccc1` had a pIC50 of 6.55.

For `O=C(O)CC[C@H](NP(=O)(O)OC[C@@H](NC(=O)c1ccccc1)C(=O)O)C(=O)O`, the negative-log IC50 (pIC50) is 6.15.

Regarding `O=C([O-])CC[C@H](NP(=O)([O-])OC[C@H](NC(=O)c1ccccc1)C(=O)[O-])C(=O)[O-].[K+].[K+].[K+].[K+]`, the negative-log IC50 (pIC50) is 7.46.

Take `O=C(O)CC[C@H](NP(=O)(O)O)C(=O)O` [listing 2 of 2 here]: the pIC50 was 9.07. This pIC50 lies 1.61 log units higher than the previous one.

The compound `O=C(O)CC[C@H](OP(=O)(O)O)C(=O)O` gave a negative logarithm of the IC50 (pIC50) of 7.82.

Compound `O=C(O)CC[C@H](NP(=O)(O)OCC(CCc1ccccc1)C(=O)O)C(=O)O` (stereo partly specified) gave a pIC50 of 6.10.

Compound `O=C(O)CC[C@H](NP(=O)(O)OCCCCc1ccccc1)C(=O)O` gave a pIC50 of 6.74.

For `O=C(O)CC[C@H](NP(=O)(O)OCCNC(=O)c1ccccc1)C(=O)O`, the pIC50 was 5.74.

Another series concerns prostate-specific antigen. Briefly: Half life at pH 6.8 in presence of prostate-specific antigen. It counts as ADME. To be noted: prostate-specific antigen (enzyme incubation).
Consider `O=C([O-])CC[C@H](NP(=O)([O-])OC[C@H](NC(=O)c1ccccc1)C(=O)[O-])C(=O)[O-].[K+].[K+].[K+].[K+]`, for which the half-life was found to be 6.8 h.

One may read the pIC50 as −log10 of the IC50, conventionally taken in molar units. Read a high pIC50 as a low IC50. A word on the half-life: it is the time in which the quantity being followed falls by half.
